MrgX1 PAM: human MrgX1 positive allosteric modulation, primary screen; hit rate 0.63% among 310,000; Q96LB2; B-score at 10 µM; MrgX1-HEK293, Fluo-4 calcium flux, FDSS; active compounds read high;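 active = plate-corrected calcium response at least 3 library SD above typical, normal starting fluorescence, not activating the receptor alone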;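 also: compound read alongside a low EC10 to EC30 dose of BAM8-22 agonist; peak minus trough fluorescence over baseline measured at the second addition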
Target sequence (Q96LB2 whole entry, looked up): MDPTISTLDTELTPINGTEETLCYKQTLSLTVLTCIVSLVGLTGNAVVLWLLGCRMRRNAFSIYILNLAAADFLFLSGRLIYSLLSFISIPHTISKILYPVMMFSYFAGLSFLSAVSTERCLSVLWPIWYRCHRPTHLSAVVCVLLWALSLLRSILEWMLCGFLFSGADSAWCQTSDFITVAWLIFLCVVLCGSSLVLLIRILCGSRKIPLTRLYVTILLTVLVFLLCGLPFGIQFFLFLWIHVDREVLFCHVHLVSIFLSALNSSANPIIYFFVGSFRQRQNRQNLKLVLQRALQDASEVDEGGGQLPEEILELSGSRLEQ
MrgX1 agonist: agonists of human MrgX1 receptor. hit rate 0.44% among 310,000. MrgX1-HEK293 cells, Fluo-4 calcium fluorescence, agonist mode; active compounds read high. B-score at 10 µM;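 active = calcium response B-score plate-corrected fluorescence ratio at least 3 library SD, with starting fluorescence B-score inside 5 SD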
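Material: HEK293 cells stably expressing human MrgX1 receptor | Quantity: 15,000 cells per well | Times: Cells plated overnight, dye loaded 0.5 h 37 °C, 0.5 h room temperature | Measured by: Kinetic Fluo-4 NW fluorescence of intracellular calcium | Control set: Positive and negative controls per plate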
RGS4 inh: inhibitors of human RGS4. HEK293 M3R/RGS4 inducible, Fluo-4 calcium flux; active compounds read high; triggered by carbachol at its EC20. B-score at 10 µM. hit rate 0.45% among 310,000. P49798;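 active = B-score, a plate-corrected calcium signal, over three deviations above library mean, with baseline fluorescence within five deviations of library mean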;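 also: RGS4 expression induced by doxycycline in cells with stable M3 receptor; B-score is computed from the integrated fluorescence ratio over baseline after carbachol; higher B-score means a larger calcium signal and so more RGS4 inhibition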
Target sequence (P49798 whole entry, looked up): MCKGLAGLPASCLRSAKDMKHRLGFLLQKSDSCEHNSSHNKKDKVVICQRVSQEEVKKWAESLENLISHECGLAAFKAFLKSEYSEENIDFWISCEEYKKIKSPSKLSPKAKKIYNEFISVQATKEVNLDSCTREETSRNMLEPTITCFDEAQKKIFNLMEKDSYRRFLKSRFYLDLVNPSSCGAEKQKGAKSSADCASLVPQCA
RGS4 act: RGS4 potentiation or activation; HEK293 M3R/inducible RGS4, carbachol calcium flux Fluo4; active compounds read low; B-score at 10 µM; hit rate 0.92% among 310,000; AID 463111;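 active = B-score of the integrated calcium signal more than 4 SD below the library mean, with starting fluorescence not abnormally high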;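 also: negative B-score means reduced calcium response which marks RGS4 activation or potentiation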
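System – HEK293 FlpIn-TREx cells, stable M3R, doxycycline-inducible RGS4 · Reagent – ECmax carbachol challenge · Times – compound preincubation 20 min at room temperature before agonist · Technique – Fluo4 fluorescence kinetic imaging of calcium · Measure – B score of integrated Fluo4 ratio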
MrgX1 antagonist: antagonists of human MrgX1 receptor | Q96LB2 | B-score at 10 µM | MRGX1-HEK293 calcium flux, Fluo-4, BAM8-22 antagonism; active compounds read low | hit rate 1.3% among 310,000 | AID 588676;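 active = calcium-response B-score plate-corrected more than 3 library SD below zero, starting fluorescence within 5 deviations, no agonist response on first addition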;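 also: peak minus trough fluorescence over baseline after final BAM8-22 challenge near maximal dose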
MrgX1 antag conf: confirmation of human MrgX1 receptor antagonists | shares compounds with MrgX1 antagonist | MrgX1-HEK293, BAM8-22 calcium flux, Fluo-4; active compounds read low | remaining BAM8-22 calcium response % of control (active compounds read low), % at 10 µM | hit rate 19% among 2,300;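 active = remaining agonist calcium response no higher than 100% minus 3 SD of agonist-only control wells, with starting fluorescence near control levels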;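 also: agonist BAM8-22 given at a near maximal EC90 to ECmax level; peak minus minimum fluorescence divided by baseline after agonist addition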
HEK293 Ca flux: counter-screen for MrgX1 antagonists: effect in parental HEK293 cells; shares compounds with MrgX1 antagonist; Fluo-4 calcium fluorescence, FDSS; fluorescence ratio F(max-min)/F0 at 10 µM; hit rate 2% among 4,000; AID 624111;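 active = duplicate-averaged calcium fluorescence ratio at least three times the standard deviation of buffer wells, a nonspecific response in parental cells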
HEK293 Ca counter: MrgX1 allosteric activator counter-screen hit in parental HEK293 cells; shares compounds with MrgX1 antagonist; fluorescence ratio F(max-min)/F0 at 10 µM; hit rate 0.4% among 4,000; parental HEK293 calcium flux, Fluo-4 fluorescence ratio; active compounds read high; AID 624114;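 active = calcium fluorescence ratio, averaged over duplicates, at least 3 SD of the buffer-well ratio, meaning a nonspecific response in receptor-free cells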;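 also: untransfected parental HEK293 lacking MrgX1 used as counterscreen for MrgX1 allosteric activators; fluorescence change taken during the second addition on a kinetic imager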
HEK293 Ca cntr2: MrgX1 activator counter-screen hit in parental HEK293 cells; shares compounds with MrgX1 antagonist; Fluo-4 calcium fluorescence (FDSS); active compounds read high; fluorescence ratio F(max-min)/F0 at 10 µM; hit rate 8.7% among 4,000;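 active = calcium fluorescence ratio at least three times the spread of buffer wells, meaning a non-specific response in parental cells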
Each line names hits and unclear results; the compound was inactive in the other large screens (follow-up assays come after a bar, where shown). In the library only some 3.5% were active in any assay of this set; here they are far more common.

COc1ccc2ccccc2c1/C=N/NC(=O)c1nnn(-c2nonc2N)c1CN(C)C	none
Cc1ccc(Nc2nc3ccccc3c(=O)s2)cc1	MrgX1 antagonist -7.3 | MrgX1 antag conf inactive | HEK293 Ca flux inactive | HEK293 Ca counter inactive | HEK293 Ca cntr2 inactive
Cc1cc2c(C)nc3ccccc3c2o1	MrgX1 antagonist -4.7 | MrgX1 antag conf inactive | HEK293 Ca flux inactive | HEK293 Ca counter inactive | HEK293 Ca cntr2 inactive
CN(C)c1ccc(C(=O)Nc2cc(C(F)(F)F)ccc2-n2cncn2)cc1	MrgX1 antagonist -10.7 | MrgX1 antag conf inactive | HEK293 Ca flux inactive | HEK293 Ca counter inactive | HEK293 Ca cntr2 inactive
CCC1Sc2ccccc2N(CC(=O)NC2CC2)C1=O (stereo unspecified)	MrgX1 antagonist -7 | MrgX1 antag conf inactive | HEK293 Ca flux inactive | HEK293 Ca counter inactive | HEK293 Ca cntr2 inactive
CCNc1nc(OCCNC(C)=O)nc(N(C)C)n1	MrgX1 antagonist -4.8 | MrgX1 antag conf inactive | HEK293 Ca flux inactive | HEK293 Ca counter inactive | HEK293 Ca cntr2 inactive
CCOC(=O)C1=C(CSc2nc3c(cc2C#N)CN(C)CC3)OC(N)=C(C#N)C1c1ccc(F)cc1 (stereo unspecified)	MrgX1 antagonist -5.4 | MrgX1 antag conf inactive | HEK293 Ca flux inactive | HEK293 Ca counter inactive | HEK293 Ca cntr2 inactive
O=S1(=O)N=C(N(CCO)/N=C/c2ccc(Cl)cc2)c2ccccc21	none
O=C(CNC(c1ccccc1)c1ccccc1)Nc1ccccc1Br	none
COCCCN(C(=O)CC1OC(=O)c2ccccc21)c1c(N)n(Cc2ccccc2)c(=O)[nH]c1=O (stereo unspecified)	none
Cc1ccc(C(c2nnnn2C2CCCC2)N2CCN3CCCC3C2)cc1 (stereo unspecified)	MrgX1 antagonist -6.4 | MrgX1 antag conf inactive | HEK293 Ca flux inactive | HEK293 Ca counter inactive | HEK293 Ca cntr2 inactive
CC(=O)c1ccc(OCCCN2CCCCC2)cc1	none
COc1ccccc1N1CCN(S(=O)(=O)CCNC(=O)c2cccc(F)c2)CC1	none
O=C(COC(=O)[C@H](Cc1ccccc1)N1C(=O)c2ccccc2C1=O)Nc1ccc2c(c1)OCO2	none
C/C(CC(=O)Nc1ccc(Cl)cc1Cl)=N\NC(=O)C(=O)N1CCCC1	none
Cc1cc(NC(=O)c2c(Cl)c(C)nn2C)no1	none
C=CCn1c(SCC(=O)NC2CC2)nnc1-c1cccs1	none
c1cncc(-c2nnc3n2N=C(c2cccs2)CS3)c1	MrgX1 antagonist -4.7 | MrgX1 antag conf inactive | HEK293 Ca flux inactive | HEK293 Ca counter inactive | HEK293 Ca cntr2 inactive
O=S1(=O)N=C2CCCCCN2C(c2ccccc2)N1 (stereo unspecified)	MrgX1 antagonist -4.6 | MrgX1 antag conf 85% | HEK293 Ca flux inactive | HEK293 Ca counter inactive | HEK293 Ca cntr2 inactive
CCCCc1c(O)cc(C)[nH]c1=O	none
CCC1=NN(C(=O)c2ccccc2O)C(O)(c2ccccc2)C1 (stereo unspecified)	none
O=[N+]([O-])c1ccc(N2N=C(c3ccccc3)CC2c2ccccc2O)cc1 (stereo unspecified)	RGS4 act -9.3, MrgX1 antagonist -16 | MrgX1 antag conf inactive | HEK293 Ca flux 0.56 | HEK293 Ca counter inactive | HEK293 Ca cntr2 inactive
COc1ccc(NC(=O)CNS(=O)(=O)c2cccc3nonc23)c(OC)c1	MrgX1 antagonist -5.66 | MrgX1 antag conf inactive | HEK293 Ca flux inactive | HEK293 Ca counter inactive | HEK293 Ca cntr2 inactive
Cc1noc(C)c1C(=O)Nc1nc2ccc(S(C)(=O)=O)cc2s1	MrgX1 antagonist -7.5 | MrgX1 antag conf inactive | HEK293 Ca flux inactive | HEK293 Ca counter inactive | HEK293 Ca cntr2 inactive
O=C1c2ccccc2-c2onc3ccc(Oc4ccccc4)c1c23	MrgX1 antagonist -7.4 | MrgX1 antag conf 74% | HEK293 Ca flux inactive | HEK293 Ca counter inactive | HEK293 Ca cntr2 inactive
CCCCNc1nc(CC(C)=O)ns1	MrgX1 antagonist -6.57 | MrgX1 antag conf inactive | HEK293 Ca flux inactive | HEK293 Ca counter inactive | HEK293 Ca cntr2 inactive
CCCc1ccc2oc(C(=O)N(C)Cc3nccs3)c(C)c2c1	none
Cc1ccc(C)c(CN2C(=O)C3CCCN3c3ccc(C#N)cc32)c1 (stereo unspecified)	MrgX1 antagonist -5.6 | MrgX1 antag conf inactive | HEK293 Ca flux inactive | HEK293 Ca counter inactive | HEK293 Ca cntr2 inactive
Cc1ccn2c(CNCCn3cccn3)c(C(=O)N3CCCCCC3)nc2c1	MrgX1 antagonist -7.5 | MrgX1 antag conf inactive | HEK293 Ca flux inactive | HEK293 Ca counter inactive | HEK293 Ca cntr2 inactive
COc1ccc(-c2oc3ccccc3c2C(=O)OCc2ccc(O)cc2)cc1	none
Cc1nn(-c2ccccc2)c(C)c1/C=N/NC(=O)CSc1nc2ccccc2c(=O)n1-c1ccc(Br)cc1	none
O=C(Nc1ncc2c(n1)-c1ccccc1CC2)c1ccc(Cl)cc1	MrgX1 antagonist -5.2 | MrgX1 antag conf inactive | HEK293 Ca flux inactive | HEK293 Ca counter inactive | HEK293 Ca cntr2 inactive
CCN(CC)C(=O)C(=O)Nc1ccc(OC)c(Cl)c1	none
CN1CCN(NC(=O)c2cc(-c3ccc(Cl)s3)nc3ccccc23)CC1	none
Cn1cnnc1SCC(=O)N/N=C/c1ccc(OCC(N)=O)cc1	none
O=C(/C=C/c1ccco1)Nc1ccc2c(c1)OCCO2	none
COCCn1c(C)cc(C(=O)CSc2n[nH]c(N)n2)c1C	MrgX1 antagonist -4.8 | MrgX1 antag conf inactive | HEK293 Ca flux inactive | HEK293 Ca counter inactive | HEK293 Ca cntr2 inactive
Cc1cc(OC(C)C(=O)N2CCN(c3ccc(F)cc3)CC2)c2c(C)c(C)c(=O)oc2c1 (stereo unspecified)	none
CCOc1ccc(OCC)c(NC(=O)Nc2ccc3c(c2)N(C)C(=O)CS3)c1	MrgX1 antagonist -6.3 | MrgX1 antag conf 80% | HEK293 Ca flux inactive | HEK293 Ca counter inactive | HEK293 Ca cntr2 inactive
CSc1nc(N2CCN(c3ccccc3)CC2)cc(N2CCN(c3ccccc3)CC2)n1	MrgX1 antagonist -5.52 | MrgX1 antag conf inactive | HEK293 Ca flux inactive | HEK293 Ca counter inactive | HEK293 Ca cntr2 inactive
CCOc1ccc(-c2nc(CS(=O)(=O)CC(=O)NCc3ccc(F)cc3)c(C)o2)cc1	none
CCOC(=O)c1ccc(COC(=O)c2ccc3c(c2)-c2ccccc2C3=O)cc1	none
Nc1ncnc2nc(SCC(=O)N3CCN(c4ccccc4)CC3)[nH]c12	MrgX1 antagonist -4.7 | MrgX1 antag conf inactive | HEK293 Ca flux inactive | HEK293 Ca counter inactive | HEK293 Ca cntr2 inactive
